Values after ≈ are worked out from the molar mass of the structure shown. “Also recorded” adds a separate entry of the source.
How the values were obtained:
A549 cells [1] = assay: MTT growth inhibition of A549 cells; type: cell-based; settings: Homo sapiens
In short: (§1)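 Cells were grown in RPMI 1640 or DMEM with 10% FBS and 100 U/mL penicillin-streptomycin at 37 °C, 5% CO2. Log-phase cells were seeded at 3–5×10³ per well and cultured 24 h before graded drug concentrations were added. After 24 or 48 h exposure, MTT (5 mg/mL solution) was added for 3–4 h. Medium was removed, formazan dissolved in DMSO with 10 min shaking, and OD read at 490 nm. Growth inhibition rate was calculated from OD. Data are mean ± SD of triplicates.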

[2] = tested on: A549 subcutaneous transplanted tumor; assay: HE staining of tumor tissues; type: in vivo, nude mice; settings: tumor tissue after 21 days
In short: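 Subcutaneous tumors were excised after 21 days of treatment once the surviving mice were killed. Tissue was washed twice in 0.9% saline, fixed in 4% paraformaldehyde, dehydrated, paraffin-embedded and sectioned. Sections were stained with hematoxylin and eosin and assessed for pathology. All procedures were done blind.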

[3] = tested on: A549 subcutaneous transplanted tumor; assay: In vivo antitumor efficacy in tumor-bearing nude mice; settings: 21 days of administration
In short: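 The xenograft model used A549 cells. Treatment ran for 21 days with body weight tracked against the start of dosing; n = 5 per group. At the end, surviving mice were killed and tumors were excised and weighed to calculate tumor inhibition rate.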

[4] = tested on: heart, liver, kidney and lung tissues; assay: HE staining of organs; type: in vivo; settings: lung of nude mice after administration
A549 cells [5] = assay: Apoptosis of A549 cells; type: cell-based, human; settings: 24 h
H460 cells = assay: MTT growth inhibition of H460 cells; type: cell-based; settings: Homo sapiens
In short: as §1

Ki67 = assay: Immunohistochemistry of Ki67 in tumor tissues; type: in vivo, nude mice; settings: tumor tissue after 21 days
In short: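 Tumors were taken at the end of the 21-day study and fixed in 4% paraformaldehyde for 24 h. They were dehydrated in absolute alcohol, paraffin-embedded and sectioned. Antigen retrieval was 5 min at high temperature in 0.01 M citrate buffer, pH 6.0. Primary antibody (1:200) was applied overnight at 4 °C, then secondary antibody for 30 min at 37 °C. Sections were developed with DAB, counterstained with hematoxylin and imaged. Scoring was blind.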

SMILES: CC(=O)O[C@H]1C(=O)[C@@]2(C)[C@H]([C@H](OC(=O)c3ccccc3)[C@]3(O)C[C@H](OC(=O)[C@H](O)[C@@H](NC(=O)c4ccccc4)c4ccccc4)C(C)=C1C3(C)C)[C@]1(OC(C)=O)CO[C@@H]1C[C@@H]2O [PTX, paclitaxel]
- IC50 (A549 cells [1]; A549, 24 h): 45.9 µg/mL (≈ 53.7 µM)
- IC50 (A549 cells [1]; A549, 48 h): 31.7 µg/mL (≈ 37.1 µM)
- necrosis of tumor tissue (necrotic area) [2]: approximately 20%
- body weight change ([3]; nude mice): gradual
- tumor inhibition rate ([3]; tumor-bearing nude mice): 29.95%
- pathological changes in organs (HE staining) [4]: pathological changes and tumor cell infiltration; also recorded: different degrees of pathological changes and necrosis in their hearts and livers
- apoptosis rate (A549 cells [5]; A549, 5 μg/mL): 3.57%
- apoptosis rate (A549 cells [5]; A549, 10 μg/mL): 7.34%
- apoptosis rate (A549 cells [5]; A549, 20 μg/mL): 16.6%
- IC50 (H460 cells; NCI-H460, 24 h): 49.3 µg/mL (≈ 57.7 µM)
- IC50 (H460 cells; NCI-H460, 48 h): 39.4 µg/mL (≈ 46.1 µM)
- expression of Ki67 in tumor tissues (Ki67): 45.88%
